Measured values published in ChEMBL document CHEMBL1152541, “Staurosporine tethered peptide ligands that target cAMP-dependent protein kinase (PKA): optimization and selectivity profiling” (Bioorg Med Chem, 2009).
Values belong to the molecule of their own block, whether it stands above or below them. *1 amine or outer side, *2 acyl side, *3 side chain or, on linkers, in order; H or OH if unused. Where a SMILES comes first, the peptide text is derived from it. Bridges are numbered along the chain shown (N, C = ends). [ ]: non-standard residue; d: D form. The star is where a group is joined. Staurosporine = CO[C@@H]1[C@H](N(C)*)C[C@H]2O[C@]1(C)n1c3ccccc3c3c4c(c5c6ccccc6n2c5c31)C(=O)NC4; Suc = O=C(CCC(=O)[*:2])[*:1]; Dap = NC[C@H](N)C(=O)O; βAla = NCCC(=O)O

Key:
[1] = target: Serine/threonine-protein kinase pim-3 (Homo sapiens) (UniProt Q86V86); assay: Binding affinity to human PIM3 at 500 nM by cell-based competition binding assay relative to control in presence of DTT
[2] = target: Serine/threonine-protein kinase pim-1 (Homo sapiens) (UniProt P11309); assay: Ratio of compound to staurosporine binding affinity to human PIM1 in presence of DTT
[3] = target: MAP/microtubule affinity-regulating kinase 3 (Homo sapiens) (UniProt P27448); assay: Binding affinity to human MARK3 at 500 nM by cell-based competition binding assay relative to control in presence of DTT
Summary of the method: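 Kinase binding profile from a commercial panel of 90 kinases, run as a competitive binding assay. The panel was screened under reducing conditions of 7.5 mM DTT. Signal was compared with the untreated control.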

[4] = target: MAP kinase-interacting serine/threonine-protein kinase 1 (Homo sapiens) (UniProt Q9BUB5); assay: Binding affinity to human MKNK1 at 500 nM by cell-based competition binding assay relative to control in presence of DTT
[5] = target: Fibroblast growth factor receptor 3 (Homo sapiens) (UniProt P22607); assay: Binding affinity to human FGFR3 at 200 nM by cell-based competition binding assay relative to control in presence of DTT
Summary of the method: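 Commercial (Ambit) competitive kinase-binding panel of 90 kinases measured the binding profile. Run under reducing conditions of 7.5 mM DTT. Binding is expressed relative to control.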

[6] = target: Mitogen-activated protein kinase kinase kinase 9 (Homo sapiens) (UniProt P80192); assay: Binding affinity to human MLK1 at 200 nM by cell-based competition binding assay relative to control in presence of DTT
[7] = target: Tyrosine-protein kinase ABL1 (Homo sapiens) (UniProt P00519); assay: Binding affinity to human ABL1 at 200 nM by cell-based competition binding assay relative to control in presence of DTT
Summary of the method: (§1)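 Kinase binding profiling ran on a commercial (Ambit) competitive binding screen against a panel of 90 kinases. The screen used reducing conditions with 7.5 mM DTT. To withstand the DTT, the bivalent ligand was tested as its amide isostere, with the disulfide replaced. A staurosporine derivative carrying a 3 β-alanine linker was run as the reference compound.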

[8] = target: Serine/threonine-protein kinase B-raf (Homo sapiens) (UniProt P15056); assay: Binding affinity to human BRAF at 200 nM by cell-based competition binding assay relative to control in presence of DTT; summary of the method: as §1
[9] = target: Vascular endothelial growth factor receptor 2 (Homo sapiens) (UniProt P35968); assay: Binding affinity to human VEGFR2 at 200 nM by cell-based competition binding assay relative to control in presence of DTT
[10] = target: T1, Tyrosine-protein kinase ZAP-70 (Homo sapiens) (UniProt P43403); assay: Binding affinity to human ZAP70 at 200 nM by cell-based competition binding assay relative to control in presence of DTT
T1 sequence (whole entry): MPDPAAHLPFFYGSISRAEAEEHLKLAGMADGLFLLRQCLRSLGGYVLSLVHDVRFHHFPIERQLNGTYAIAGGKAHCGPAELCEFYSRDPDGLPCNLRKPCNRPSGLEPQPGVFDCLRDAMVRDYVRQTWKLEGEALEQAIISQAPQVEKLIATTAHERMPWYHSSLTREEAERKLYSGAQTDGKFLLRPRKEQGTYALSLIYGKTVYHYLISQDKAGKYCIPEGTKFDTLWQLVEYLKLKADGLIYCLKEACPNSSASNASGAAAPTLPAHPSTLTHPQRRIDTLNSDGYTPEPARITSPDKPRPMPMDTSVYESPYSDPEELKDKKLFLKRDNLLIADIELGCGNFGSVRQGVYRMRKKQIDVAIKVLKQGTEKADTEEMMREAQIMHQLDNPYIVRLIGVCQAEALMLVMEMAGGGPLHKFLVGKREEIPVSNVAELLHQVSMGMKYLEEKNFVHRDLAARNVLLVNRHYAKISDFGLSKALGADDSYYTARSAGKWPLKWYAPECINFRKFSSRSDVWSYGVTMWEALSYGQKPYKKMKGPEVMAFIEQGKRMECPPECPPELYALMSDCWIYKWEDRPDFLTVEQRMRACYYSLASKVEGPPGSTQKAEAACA

[11] = test system: Mast/stem cell growth factor receptor Kit (Homo sapiens), P10721 [V559D,T670I]; assay: Binding affinity to human KIT V559D,T670I mutant at 50 nM by cell-based competition binding assay relative to control in presence of DTT
Summary of the method: (§2)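 Competition binding screen (Ambit) across a panel of 90 kinases, scoring test ligand displacement of each kinase's binding relative to control. The screen ran under reducing conditions with 7.5 mM DTT.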

[12] = target: Mitogen-activated protein kinase 8 (Homo sapiens) (UniProt P45983); assay: Binding affinity to human JNK1 at 50 nM by cell-based competition binding assay relative to control in presence of DTT; summary of the method: as §2
[13] = target: cAMP-dependent protein kinase catalytic subunit alpha (Homo sapiens) (UniProt P17612); assay: Binding affinity to human PKACalpha at 50 nM by cell-based competition binding assay relative to control in presence of DTT

Chain of MAP kinase-interacting serine/threonine-protein kinase 1 (Homo sapiens) (Q9BUB5 whole entry, looked up): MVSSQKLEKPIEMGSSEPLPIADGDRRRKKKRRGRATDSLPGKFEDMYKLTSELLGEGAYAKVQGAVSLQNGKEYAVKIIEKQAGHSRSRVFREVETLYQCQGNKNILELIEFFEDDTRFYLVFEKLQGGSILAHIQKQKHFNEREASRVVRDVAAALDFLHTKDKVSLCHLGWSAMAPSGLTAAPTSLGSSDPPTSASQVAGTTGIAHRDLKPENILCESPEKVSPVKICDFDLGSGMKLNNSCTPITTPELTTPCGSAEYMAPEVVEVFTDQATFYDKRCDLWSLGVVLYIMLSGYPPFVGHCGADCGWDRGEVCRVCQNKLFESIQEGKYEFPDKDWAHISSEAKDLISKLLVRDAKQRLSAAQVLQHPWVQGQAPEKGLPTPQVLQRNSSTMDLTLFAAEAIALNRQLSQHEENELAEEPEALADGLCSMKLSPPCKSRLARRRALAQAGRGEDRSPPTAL
Chain of Mitogen-activated protein kinase kinase kinase 9 (Homo sapiens) (P80192 whole entry, looked up): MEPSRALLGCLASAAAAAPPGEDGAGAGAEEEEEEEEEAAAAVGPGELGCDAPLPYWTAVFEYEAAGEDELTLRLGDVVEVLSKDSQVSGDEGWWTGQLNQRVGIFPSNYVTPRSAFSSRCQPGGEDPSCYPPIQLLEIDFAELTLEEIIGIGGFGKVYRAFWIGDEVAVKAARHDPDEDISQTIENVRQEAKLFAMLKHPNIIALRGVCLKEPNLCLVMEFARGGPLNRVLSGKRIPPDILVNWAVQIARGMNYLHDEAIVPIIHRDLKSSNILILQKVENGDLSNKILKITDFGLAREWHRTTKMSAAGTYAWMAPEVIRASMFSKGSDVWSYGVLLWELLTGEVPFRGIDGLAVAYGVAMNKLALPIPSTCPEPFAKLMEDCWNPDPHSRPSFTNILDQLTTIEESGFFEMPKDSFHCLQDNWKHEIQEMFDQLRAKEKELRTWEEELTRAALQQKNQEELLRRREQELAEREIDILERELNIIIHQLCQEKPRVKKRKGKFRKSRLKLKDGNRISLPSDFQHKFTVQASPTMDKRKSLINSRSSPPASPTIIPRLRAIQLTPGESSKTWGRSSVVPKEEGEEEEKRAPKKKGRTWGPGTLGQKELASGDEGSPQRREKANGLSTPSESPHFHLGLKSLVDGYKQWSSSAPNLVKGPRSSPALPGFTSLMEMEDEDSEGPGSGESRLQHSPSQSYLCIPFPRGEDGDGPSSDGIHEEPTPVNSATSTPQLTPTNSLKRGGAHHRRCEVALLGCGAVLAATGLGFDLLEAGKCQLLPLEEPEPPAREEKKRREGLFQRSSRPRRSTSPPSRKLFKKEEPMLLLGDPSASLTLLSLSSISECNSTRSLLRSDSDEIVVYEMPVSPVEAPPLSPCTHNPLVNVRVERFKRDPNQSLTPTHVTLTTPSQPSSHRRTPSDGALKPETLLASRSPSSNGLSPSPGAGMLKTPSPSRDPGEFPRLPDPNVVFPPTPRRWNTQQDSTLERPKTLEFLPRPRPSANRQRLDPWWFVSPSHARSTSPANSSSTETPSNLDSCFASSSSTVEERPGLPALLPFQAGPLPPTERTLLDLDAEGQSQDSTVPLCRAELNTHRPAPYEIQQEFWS
Chain of Vascular endothelial growth factor receptor 2 (Homo sapiens) (P35968 whole entry): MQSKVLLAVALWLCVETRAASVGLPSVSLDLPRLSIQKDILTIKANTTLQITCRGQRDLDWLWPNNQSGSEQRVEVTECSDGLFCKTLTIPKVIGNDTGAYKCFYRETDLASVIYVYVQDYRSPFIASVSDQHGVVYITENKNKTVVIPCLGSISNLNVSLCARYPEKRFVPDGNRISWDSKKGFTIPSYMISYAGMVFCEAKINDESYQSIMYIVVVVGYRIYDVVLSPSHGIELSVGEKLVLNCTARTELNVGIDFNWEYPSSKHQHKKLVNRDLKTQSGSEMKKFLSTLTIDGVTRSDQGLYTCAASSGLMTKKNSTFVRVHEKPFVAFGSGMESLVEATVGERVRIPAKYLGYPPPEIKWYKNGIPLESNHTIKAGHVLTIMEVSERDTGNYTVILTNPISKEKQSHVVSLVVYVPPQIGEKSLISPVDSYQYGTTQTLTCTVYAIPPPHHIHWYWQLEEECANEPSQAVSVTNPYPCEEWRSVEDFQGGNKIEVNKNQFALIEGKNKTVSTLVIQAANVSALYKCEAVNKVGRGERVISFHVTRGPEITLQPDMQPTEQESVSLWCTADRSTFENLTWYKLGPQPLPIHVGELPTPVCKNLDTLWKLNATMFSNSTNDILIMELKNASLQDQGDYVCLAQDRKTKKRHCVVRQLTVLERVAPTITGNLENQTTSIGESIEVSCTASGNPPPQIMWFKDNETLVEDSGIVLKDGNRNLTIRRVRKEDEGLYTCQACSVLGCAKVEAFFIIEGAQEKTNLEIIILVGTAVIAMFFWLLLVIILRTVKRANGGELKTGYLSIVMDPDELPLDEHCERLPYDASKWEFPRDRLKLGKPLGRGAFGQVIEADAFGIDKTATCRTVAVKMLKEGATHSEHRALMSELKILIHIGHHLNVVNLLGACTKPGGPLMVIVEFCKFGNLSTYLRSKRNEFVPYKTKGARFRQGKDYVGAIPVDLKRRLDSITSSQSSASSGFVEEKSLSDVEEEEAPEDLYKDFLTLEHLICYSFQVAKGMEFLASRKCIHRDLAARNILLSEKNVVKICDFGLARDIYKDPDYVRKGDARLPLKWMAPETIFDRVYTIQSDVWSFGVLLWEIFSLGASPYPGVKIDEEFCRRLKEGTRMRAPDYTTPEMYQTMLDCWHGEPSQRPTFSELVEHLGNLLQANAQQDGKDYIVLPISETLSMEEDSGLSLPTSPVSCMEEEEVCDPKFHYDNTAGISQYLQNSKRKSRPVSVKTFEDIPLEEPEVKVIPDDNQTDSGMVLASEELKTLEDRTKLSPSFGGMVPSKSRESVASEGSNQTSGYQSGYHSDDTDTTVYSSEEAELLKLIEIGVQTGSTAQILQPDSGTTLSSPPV
Chain of MAP/microtubule affinity-regulating kinase 3 (Homo sapiens) (P27448 whole entry, looked up): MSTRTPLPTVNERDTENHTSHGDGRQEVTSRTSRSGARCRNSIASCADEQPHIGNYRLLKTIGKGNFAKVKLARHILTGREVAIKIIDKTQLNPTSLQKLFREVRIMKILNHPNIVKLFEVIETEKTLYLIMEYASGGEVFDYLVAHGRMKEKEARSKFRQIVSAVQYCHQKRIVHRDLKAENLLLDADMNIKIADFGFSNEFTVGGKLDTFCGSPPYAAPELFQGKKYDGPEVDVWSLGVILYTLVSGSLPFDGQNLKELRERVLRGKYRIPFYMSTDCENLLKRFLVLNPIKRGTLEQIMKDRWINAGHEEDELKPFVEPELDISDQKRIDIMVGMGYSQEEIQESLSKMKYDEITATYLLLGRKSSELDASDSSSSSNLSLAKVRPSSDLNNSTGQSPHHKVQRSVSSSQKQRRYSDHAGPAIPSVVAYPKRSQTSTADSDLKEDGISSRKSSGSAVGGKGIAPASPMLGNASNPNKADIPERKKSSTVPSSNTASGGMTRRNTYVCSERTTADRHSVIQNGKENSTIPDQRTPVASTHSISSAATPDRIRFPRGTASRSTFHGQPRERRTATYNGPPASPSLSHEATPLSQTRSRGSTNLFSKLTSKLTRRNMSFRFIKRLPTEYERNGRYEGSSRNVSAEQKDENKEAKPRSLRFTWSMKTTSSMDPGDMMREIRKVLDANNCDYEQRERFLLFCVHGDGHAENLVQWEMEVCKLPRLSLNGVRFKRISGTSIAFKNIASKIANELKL
Chain of Fibroblast growth factor receptor 3 (Homo sapiens) (P22607 23-806 limits assumed): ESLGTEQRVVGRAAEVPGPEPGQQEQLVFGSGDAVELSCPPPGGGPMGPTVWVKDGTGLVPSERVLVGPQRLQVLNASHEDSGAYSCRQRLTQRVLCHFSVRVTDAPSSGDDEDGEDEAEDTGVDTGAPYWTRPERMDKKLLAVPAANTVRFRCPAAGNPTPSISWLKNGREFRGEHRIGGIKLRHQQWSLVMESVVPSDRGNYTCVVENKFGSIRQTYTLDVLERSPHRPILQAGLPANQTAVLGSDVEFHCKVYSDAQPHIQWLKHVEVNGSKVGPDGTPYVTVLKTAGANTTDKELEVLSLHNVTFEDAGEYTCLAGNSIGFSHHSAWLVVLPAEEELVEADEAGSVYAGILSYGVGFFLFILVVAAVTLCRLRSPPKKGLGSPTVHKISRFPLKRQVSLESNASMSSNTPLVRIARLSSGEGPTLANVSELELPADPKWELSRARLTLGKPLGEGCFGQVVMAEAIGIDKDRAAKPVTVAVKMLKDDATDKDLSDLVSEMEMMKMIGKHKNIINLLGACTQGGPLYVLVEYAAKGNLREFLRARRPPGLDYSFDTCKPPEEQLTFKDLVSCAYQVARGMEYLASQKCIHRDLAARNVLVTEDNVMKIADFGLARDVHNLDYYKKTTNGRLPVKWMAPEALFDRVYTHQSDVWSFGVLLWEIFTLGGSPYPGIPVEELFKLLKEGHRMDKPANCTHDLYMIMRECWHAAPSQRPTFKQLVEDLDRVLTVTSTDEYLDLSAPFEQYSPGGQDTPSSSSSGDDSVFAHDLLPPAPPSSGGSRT

Activity [1]: 10%
Selectivity ratio [2]: 31
Activity [3]: 16%
Activity [4]: 82%
SMILES: CO[C@@H]1[C@H](N(C)C(=O)CCC(=O)NCCC(=O)NCCC(=O)NCCC(N)=O)C[C@H]2O[C@]1(C)n1c3ccccc3c3c4c(c5c6ccccc6n2c5c31)C(=O)NC4

Activity [5]: 85%
Activity [6]: 0.65%
Activity [7]: 100%
Activity [8]: 100%
Activity [9]: 73%
Activity [10]: 16%
SMILES: CO[C@@H]1[C@H](N(C)C(=O)CCC(=O)NCCC(=O)NCCC(=O)NCCC(=O)NCCC(=O)NCCC(=O)NCCC(=O)NCCC(=O)N[C@H]2CSSC[C@@H](C(=O)NCC(N)=O)NC(=O)CNC(=O)[C@H](Cc3ccccc3)NC(=O)[C@H](C(C)C)NC(=O)[C@H](CCCNC(=N)N)NC(=O)[C@H](Cc3ccccc3)NC(=O)[C@H](C(C)C)NC2=O)C[C@H]2O[C@]1(C)n1c3ccccc3c3c4c(c5c6ccccc6n2c5c31)C(=O)NC4 ({Staurosporine-Suc-βAla-βAla-βAla-βAla-βAla-βAla-βAla}-CVFRVFGCG-NH2; disulfide 1-8)

Activity [11]: 59%
Activity [12]: 100%
Activity [13]: 10%
SMILES: CO[C@@H]1[C@H](N(C)C(=O)CCC(=O)NCCC(=O)NCCC(=O)NCCC(=O)NCCC(=O)NCCC(=O)NCCC(=O)NCCC(=O)N[C@H]2CNC(=O)C[C@@H](C(N)=O)NC(=O)CNC(=O)[C@H](Cc3ccccc3)NC(=O)[C@H](C(C)C)NC(=O)[C@H](CCCNC(=N)N)NC(=O)[C@H](Cc3ccccc3)NC(=O)[C@H](C(C)C)NC2=O)C[C@H]2O[C@]1(C)n1c3ccccc3c3c4c(c5c6ccccc6n2c5c31)C(=O)NC4 ({Staurosporine-Suc-βAla-βAla-βAla-βAla-βAla-βAla-βAla}-[Dap]VFRVFGD-NH2; lactam 1-8)
